Measured values taken from ChEMBL document CHEMBL3997810, “A Novel Potent Anticancer Compound Optimized from a Natural Oridonin Scaffold Induces Apoptosis and Cell Cycle Arrest through the Mitochondrial Pathway” (J Med Chem, 2017).
pIC50: −log10 of the molar value. The source made the active and inactive calls. No cut-off for these calls is given here.

Tests used:
Bel-7402 [1] = assay: Antiproliferative activity against human Bel7402 cells at 1 uM after 72 hrs by MTT assay; format: functional, cell-based
MGC-803 = assay: Antiproliferative activity against human MGC803 cells after 72 hrs by MTT assay; format: functional, cell-based; conditions: MGC-803, 72 h
Method in brief: (§1)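 MGC-803 and MCF-7 cells grown in DMEM (MCF-7 with 1× NEAA); Bel-7402 and K562 grown in RPMI 1640; all media with 10% FBS. Cells seeded at 3500/well, pre-incubated 24 h, then exposed to compounds in fresh medium (DMSO ≤0.25%) for 72 h at 37 °C. MTT read-out at 570 nm. Quadruplicate wells, repeated three times; means ± SD (n = 3).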

Bel-7402 [2] = assay: Antiproliferative activity against human Bel7402 cells after 72 hrs by MTT assay; format: functional, cell-based; conditions: Bel-7402, 72 h; method in brief: as §1
MCF7 [3] = assay: Antiproliferative activity against human MCF7 cells after 72 hrs by MTT assay; format: functional, cell-based; conditions: MCF7, 72 h; method in brief: as §1
K562 = assay: Antiproliferative activity against human K562 cells after 72 hrs by MTT assay; format: functional, cell-based; conditions: K562, 72 h; method in brief: as §1
KB 3-1 = assay: Antiproliferative activity against human KB-3-1 cells after 48 hrs by MTT assay; format: functional, cell-based; conditions: KB 3-1, 48 h
Method in brief: (§2)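 Colorimetric MTT assay. KB-3-1, NCI-H460 and Bel-7404 cells were seeded at 4000 cells/well; resistant KB/CP4, NCI-H460/MX20 and Bel-7404/CP20 were seeded at 7000 cells/well. Cells were pre-incubated 24 h at 37 °C, 5% CO2, then exposed to a compound concentration series for 48 h with DMSO ≤0.25%. Absorbance read at 570 nm. Quadruplicate wells, three repeats; means ± SD.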

[4] = Antiproliferative activity against human KB/CP4 cells after 48 hrs by MTT assay; format: functional, cell-based; conditions: KB/CP4, 48 h; method in brief: as §2
NCI-H460 = assay: Antiproliferative activity against human NCI-H460 cells after 48 hrs by MTT assay; format: functional, cell-based; conditions: NCI-H460, 48 h; method in brief: as §2
[5] = Antiproliferative activity against human NCI-H460/MX20 cells after 48 hrs by MTT assay; format: functional, cell-based; conditions: NCI-H460/MX20, 48 h; method in brief: as §2
BEL-7404 tumor cell line = assay: Antiproliferative activity against human Bel7404 cells after 48 hrs by MTT assay; format: functional, cell-based; conditions: BEL-7404, 48 h; method in brief: as §2
[6] = Antiproliferative activity against human BEL7404/CP20 cells after 48 hrs by MTT assay; format: functional, cell-based; conditions: BEL7404/CP20, 48 h; method in brief: as §2
[7] = Selectivity ratio of IC50 for human L02 cells to IC50 for human Bel7402 cells
MCF7 [8] = assay: Cytotoxicity against human MCF7 cells at 10 to 50 uM after 24 hrs by LDH assay; format: functional, cell-based
Method in brief: (§3)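 Membrane integrity assay on MCF-7 and Bel-7402 cells seeded at ~5 × 10^3 per well for 24 h, then given compounds at 10, 20 or 50 μM. Culture medium collected and assayed with CytoTox-ONE LDH reagent for 10 min, followed by stop solution. Fluorescence read at Ex 560/Em 590 nm. Expressed as percentage of unstimulated cells.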

Bel-7402 [9] = assay: Cytotoxicity against human Bel7402 cells at 10 to 50 uM after 24 hrs by LDH assay; format: functional, cell-based; method in brief: as §3
MCF7 [10] = assay: Antitumor activity against human MCF7 cells xenografted in Balb/c nude mouse assessed as tumor growth inhibition at 20 mg/kg/day, iv for 4 weeks relative to control; format: functional; conditions: 672 h, read-out: TGI
Method in brief: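 Six-week-old male BALB/c nude mice received 1 × 10^6 MCF-7 cells subcutaneously in the right flank. After 7 d of tumor growth, mice were randomized into groups of six. Dosing was 20 mg/kg iv once daily for 28 days in 10% DMF/2% poloxamer/88% saline. Tumor volume (L × W²/2) and body weight were recorded every 2 days. Inhibition = (1 − mean treated/control tumor weight) × 100%.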

Mus musculus [11] = assay: Toxicity in Balb/c nude mouse xenografted with human MCF7 cells assessed as changes in body weight at 20 mg/kg/day, iv for 4 weeks measured once in 2 days during compound dosing; format: organism-based; conditions: in vivo
Method in brief: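 Mice received 1 × 10^6 tumor cells subcutaneously in the right flank: MCF-7 in male BALB/c nude mice aged six weeks, H22 in male ICR mice aged five weeks. After 7 d they were randomized (six or eight per group). Dosing was 20 mg/kg iv daily in 10% DMF/2% poloxamer/88% saline for 21 or 28 days; saline control. Body weight was recorded every 2 days.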

Mus musculus [12] = assay: Cardiotoxicity in Balb/c nude mouse xenografted with human MCF7 cells assessed as morphological changes in heart at 20 mg/kg/day, iv for 4 weeks by hematoxylin and eosin staining based microscopic method; format: toxicity, organism-based; conditions: in vivo, 672 h
Method in brief: (§4)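 Male BALB/c nude mice (6 weeks old) carrying subcutaneous MCF-7 xenografts (1 × 10^6 cells). Dosed iv 20 mg/kg daily for 28 days in 10% DMF/2% poloxamer/88% saline; six mice per group. Organs then fixed in 4% paraformaldehyde, paraffin-embedded, cut at 5 μm, stained with Harris hematoxylin and eosin-phloxine, and examined by light microscopy.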

Mus musculus [13] = assay: Hepatotoxicity in Balb/c nude mouse xenografted with human MCF7 cells assessed as morphological changes in liver at 20 mg/kg/day, iv for 4 weeks by hematoxylin and eosin staining based microscopic method; format: toxicity, organism-based; conditions: in vivo, 672 h; method in brief: as §4
Mus musculus [14] = assay: Nephrotoxicity in Balb/c nude mouse xenografted with human MCF7 cells assessed as morphological changes in kidney at 20 mg/kg/day, iv for 4 weeks by hematoxylin and eosin staining based microscopic method; format: toxicity, organism-based; conditions: in vivo, 672 h
Method in brief: (§5)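 Male BALB/c nude mice aged six weeks received 1 × 10^6 MCF-7 cells subcutaneously in the right flank. After 7 d they were randomized and dosed 20 mg/kg iv once daily in 10% DMF/2% poloxamer/88% saline; saline control. Heart, liver, spleen, lung and kidney were fixed in 4% paraformaldehyde, paraffin-embedded, sectioned at 5 μm, H&E stained and examined microscopically.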

Mus musculus [15] = assay: Toxicity in Balb/c nude mouse xenografted with human MCF7 cells assessed as morphological changes in lungs at 20 mg/kg/day, iv for 4 weeks by hematoxylin and eosin staining based microscopic method; format: organism-based; conditions: in vivo, 672 h; method in brief: as §5
Mus musculus [16] = assay: Toxicity in Balb/c nude mouse xenografted with human MCF7 cells assessed as morphological changes in spleen at 20 mg/kg/day, iv for 4 weeks by hematoxylin and eosin staining based microscopic method; format: organism-based; conditions: in vivo, 672 h; method in brief: as §5
[17] = Selectivity ratio of IC50 for human KB/CP4 cells to IC50 for human KB-3-1 cells

| pIC50 (MGC-803) | pIC50 (Bel-7402 [2]) | pIC50 (MCF7 [3]) | pIC50 (K562) | pIC50 (KB 3-1) | pIC50 (NCI-H460) | pIC50 (BEL-7404 tumor cell line) | SMILES | Activity (Bel-7402 [1]) | pIC50 [4] | pIC50 [5] | pIC50 [6] | Activity (MCF7 [8]) | Activity (Bel-7402 [9]) | inhibition in vivo at 20 mg/kg/day (MCF7 [10]) | Ratio IC50 [17] | further results |
| --- | --- | --- | --- | --- | --- | --- | --- | --- | --- | --- | --- | --- | --- | --- | --- | --- |
| 5.44 | 5.44 | 5.83 | 5.10 |  |  |  | C=C1C(=O)[C@@]23[C@@H]4OC(C)(C)O[C@@]25OC[C@]2(C=CCC(C)(C)[C@H]2[C@@H]5O)[C@@H]3CC[C@@H]14 | Active |  |  |  |  |  |  |  |  |
| 5.04 | 5.27 | 4.75 | 5.36 | 4.88 | 4.69 | 4.75 | C=C1C(=O)[C@]23[C@H](O)[C@H]1CC[C@H]2[C@@]12CO[C@]3(O)[C@@H](O)[C@@H]1C(C)(C)CC[C@@H]2O [ORIDONIN] |  | 4.97 | 4.59 | 4.77 | inactive | inactive | 58.9% |  | Ratio IC50 [7]: 6; Activity (Mus musculus [11]): Non-Toxic; Activity (Mus musculus [12]): Non-Toxic; Activity (Mus musculus [13]): Non-Toxic; Activity (Mus musculus [14]): Non-Toxic; Activity (Mus musculus [15]): Non-Toxic; Activity (Mus musculus [16]): Non-Toxic |
| 5.25 | 5.46 | 4.95 | 5.55 | 4.78 | 4.72 | 4.79 | C=C1C(=O)[C@]23[C@H](O)[C@H]1CC[C@H]2[C@]12C=CC(=O)C(C)(C)[C@H]1[C@H](O)[C@]3(O)OC2 | Active | 4.79 | 4.27 | 4.82 | inactive | inactive |  | <1 |  |
| 5.99 | 6.35 | 6.74 | 5.90 | 5.21 | 5.61 | 5.18 | C=C1C(=O)[C@]23[C@H](OC(=O)c4cccc(C)c4)[C@H]1CC[C@H]2[C@]12C=CCC(C)(C)[C@H]1[C@H](O)[C@]3(O)OC2 |  | 6.00 | 4.85 | 5.47 |  |  |  | <1 | Ratio IC50 [7]: 14.58 |

More lines, now with the values behind:

| SMILES | pIC50 (MGC-803) | pIC50 (Bel-7402 [2]) | pIC50 (MCF7 [3]) | pIC50 (K562) | pIC50 (KB 3-1) | pIC50 (NCI-H460) | pIC50 (BEL-7404 tumor cell line) | Activity (Bel-7402 [1]) | pIC50 [4] | pIC50 [5] | pIC50 [6] | Activity (MCF7 [8]) | Activity (Bel-7402 [9]) | inhibition in vivo at 20 mg/kg/day (MCF7 [10]) | Ratio IC50 [17] | further results |
| --- | --- | --- | --- | --- | --- | --- | --- | --- | --- | --- | --- | --- | --- | --- | --- | --- |
| C=C1C(=O)[C@@]23[C@@H]4OC(C)(C)O[C@@]25OC[C@]2([C@@H]6O[C@@H]6CC(C)(C)[C@H]2[C@@H]5O)[C@@H]3CC[C@@H]14 | 5.85 | 5.88 | 5.80 | 5.78 |  |  |  | Active |  |  |  |  |  |  |  |  |
| C=C1C(=O)[C@@]23[C@@H]4OC(C)(C)O[C@@]25OC[C@]2([C@@H](OS(C)(=O)=O)CCC(C)(C)[C@H]2[C@@H]5O)[C@@H]3CC[C@@H]14 |  |  |  |  |  |  |  | Active |  |  |  |  |  |  |  |  |
| C=C1C(=O)[C@]23[C@H](OC(C)=O)[C@H]1CC[C@H]2[C@]12C=C[C@H](OC(C)=O)C(C)(C)[C@H]1[C@H](O)[C@]3(O)OC2 | 5.51 | 5.68 | 5.38 | 5.73 |  |  |  | Active |  |  |  |  |  |  |  |  |
| C=C1C(=O)[C@]23[C@H](O)[C@H]1CC[C@H]2[C@]12C=CCC(C)(C)[C@H]1[C@H](O)[C@]3(O)OC2 | 5.91 | 5.80 | 5.70 | 6.66 | 5.29 | 5.57 | 5.41 | Active | 5.53 | 4.96 | 5.30 | inactive | inactive | 61.6% | <1 | Activity (Mus musculus [11]): Non-Toxic; Activity (Mus musculus [12]): Non-Toxic; Activity (Mus musculus [13]): Non-Toxic; Activity (Mus musculus [14]): Non-Toxic; Activity (Mus musculus [15]): Non-Toxic; Activity (Mus musculus [16]): Non-Toxic |
| O=P1(N(CCCl)CCCl)NCCCO1 (centres undefined) [CYCLOPHOSPHAMIDE ANHYDROUS] |  |  |  |  |  |  |  |  |  |  |  |  |  | 64.6% |  |  |
